Assay results published in ChEMBL document CHEMBL4834402, “Discovery of TAK-981, a First-in-Class Inhibitor of SUMO-Activating Enzyme for the Treatment of Cancer” (J Med Chem, 2021).

What was measured:
SUMO-activating enzyme [1] = target: T1, SUMO-activating enzyme (Homo sapiens, UniProt Q9UBT2); test: Inhibition of SAE (unknown origin) using SUMO2 as substrate incubated for 60 mins in presence of ATP and PPi by pyrophosphate exchange assay; type: protein-complex assay
Outline: (§1)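 Pyrophosphate exchange assay of E1 activity at 1 mM ATP. Substrates were SUMO1 or SUMO2 for SAE, Ub for UAE and Nedd-8 for NAE.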

NEDD8 activating enzyme [2] = target: T2, NEDD8 activating enzyme (Homo sapiens, UniProt Q8TBC4); test: Inhibition of recombinant NAE (unknown origin) in presence of ATP at Km concentration by HTRF assay; type: protein-complex assay
T2 sequence (Q8TBC4 whole entry): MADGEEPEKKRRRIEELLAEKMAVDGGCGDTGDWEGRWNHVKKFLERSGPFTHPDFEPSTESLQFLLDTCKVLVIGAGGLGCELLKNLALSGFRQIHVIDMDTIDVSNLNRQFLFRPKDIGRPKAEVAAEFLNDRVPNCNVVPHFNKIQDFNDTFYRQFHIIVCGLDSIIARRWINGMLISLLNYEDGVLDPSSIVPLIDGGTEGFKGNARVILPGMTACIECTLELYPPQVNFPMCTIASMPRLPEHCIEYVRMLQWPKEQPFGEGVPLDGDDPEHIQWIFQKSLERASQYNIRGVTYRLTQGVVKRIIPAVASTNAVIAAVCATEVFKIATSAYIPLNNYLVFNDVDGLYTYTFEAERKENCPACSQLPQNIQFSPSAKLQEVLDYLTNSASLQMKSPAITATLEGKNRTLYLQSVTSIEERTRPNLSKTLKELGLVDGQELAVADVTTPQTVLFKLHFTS
T2 sequence (Q13564 whole entry): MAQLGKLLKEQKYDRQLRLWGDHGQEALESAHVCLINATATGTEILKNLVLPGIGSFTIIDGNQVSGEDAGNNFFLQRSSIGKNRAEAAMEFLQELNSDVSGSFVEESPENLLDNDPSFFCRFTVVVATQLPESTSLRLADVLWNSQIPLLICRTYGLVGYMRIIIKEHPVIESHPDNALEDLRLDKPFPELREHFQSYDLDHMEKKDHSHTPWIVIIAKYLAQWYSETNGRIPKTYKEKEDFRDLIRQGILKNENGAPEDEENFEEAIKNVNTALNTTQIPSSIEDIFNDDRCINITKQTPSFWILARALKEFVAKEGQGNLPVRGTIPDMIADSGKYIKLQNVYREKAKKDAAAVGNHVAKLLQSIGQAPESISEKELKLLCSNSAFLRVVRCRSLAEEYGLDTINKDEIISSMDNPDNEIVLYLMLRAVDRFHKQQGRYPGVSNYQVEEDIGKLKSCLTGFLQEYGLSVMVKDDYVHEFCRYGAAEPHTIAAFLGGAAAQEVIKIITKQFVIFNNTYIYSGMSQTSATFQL

[3] = Inhibition of UAE (unknown origin) using Ub as substrate incubated for 60 mins in presence of ATP and PPi by pyrophosphate exchange assay; parameters: species or system Homo sapiens; outline: as §1
SUMO-activating enzyme [4] = target: T1, SUMO-activating enzyme; test: Inhibition of SAE in human HCT116 cells assessed as reduction in conjugation of SUMO proteins to UBC9 by Western blot analysis; type: cell-based, HCT-116
Outline: (§2)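 HCT116 cells, quantitative Western blot of E2–UBL conjugates. Read-outs were SUMO–UBC9 for SAE, ubiquitin–[…] for UAE and Nedd-8–[…] for NAE.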

SUMO-activating enzyme [5] = target: T1, SUMO-activating enzyme; test: Inhibition of recombinant SAE (unknown origin) assessed as reduction in transfer of SUMO1 to UBC9 using SUMO1 as a substrate in presence of ATP at Km concentration by HTRF assay; type: protein-complex assay
Outline: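 HTRF transthiolation assay measuring transfer of SUMO1 to UBC9, the E2 for SAE.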

[6] = Inhibition of recombinant UAE (unknown origin) in presence of ATP at Km concentration by HTRF assay; parameters: species or system Homo sapiens
SUMO-activating enzyme [7] = target: T1, SUMO-activating enzyme; test: Inhibition of SAE in human HCT116 cells assessed as reduction in redistribution of SUMO2/3 proteins from nucleus to cytosol incubated for 4 hrs by immunofluorescence assay; type: cell-based, HCT-116
Outline: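 HCT-116 cells exposed to compound across a concentration range for 4 h, then stained with anti-SUMO2/3 monoclonal antibody. Automated imaging scored the nuclear (inner) to cytoplasmic (outer) SUMO2/3 ratio. IC50 taken from the dose response.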

SUMO-activating enzyme [8] = target: T1, SUMO-activating enzyme; test: Inhibition of SAE (unknown origin) using SUMO1 as substrate incubated for 60 mins in presence of ATP and PPi by pyrophosphate exchange assay; type: protein-complex assay; outline: as §1
NEDD8 activating enzyme [9] = target: T2, NEDD8 activating enzyme; test: Inhibition of NAE (unknown origin) using Nedd-8 as substrate incubated for 60 mins in presence of ATP and PPi by pyrophosphate exchange assay; type: protein-complex assay; outline: as §1
NEDD8 activating enzyme [10] = target: T2, NEDD8 activating enzyme; test: Inhibition of NAE in human HCT116 cells assessed as reduction in conjugation of Nedd8 […] by Western blot analysis; type: cell-based, HCT-116; outline: as §2
[11] = Inhibition of UAE in human HCT116 cells assessed as reduction in conjugation of ubiquitin to […] by Western blot analysis; type: cell-based; conditions: hct-116; outline: as §2

T1 sequence (Q9UBE0 whole entry): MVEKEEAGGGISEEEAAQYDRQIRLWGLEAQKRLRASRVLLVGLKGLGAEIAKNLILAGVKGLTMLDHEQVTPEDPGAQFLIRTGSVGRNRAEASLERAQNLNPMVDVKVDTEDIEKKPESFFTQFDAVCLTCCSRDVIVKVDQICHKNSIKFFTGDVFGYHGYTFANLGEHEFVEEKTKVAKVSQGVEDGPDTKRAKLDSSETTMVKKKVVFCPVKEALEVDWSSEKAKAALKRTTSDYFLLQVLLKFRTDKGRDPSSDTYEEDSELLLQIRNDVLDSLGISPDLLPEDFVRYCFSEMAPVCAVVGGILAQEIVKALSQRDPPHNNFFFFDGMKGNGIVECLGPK
T1 sequence (Q9UBT2 whole entry): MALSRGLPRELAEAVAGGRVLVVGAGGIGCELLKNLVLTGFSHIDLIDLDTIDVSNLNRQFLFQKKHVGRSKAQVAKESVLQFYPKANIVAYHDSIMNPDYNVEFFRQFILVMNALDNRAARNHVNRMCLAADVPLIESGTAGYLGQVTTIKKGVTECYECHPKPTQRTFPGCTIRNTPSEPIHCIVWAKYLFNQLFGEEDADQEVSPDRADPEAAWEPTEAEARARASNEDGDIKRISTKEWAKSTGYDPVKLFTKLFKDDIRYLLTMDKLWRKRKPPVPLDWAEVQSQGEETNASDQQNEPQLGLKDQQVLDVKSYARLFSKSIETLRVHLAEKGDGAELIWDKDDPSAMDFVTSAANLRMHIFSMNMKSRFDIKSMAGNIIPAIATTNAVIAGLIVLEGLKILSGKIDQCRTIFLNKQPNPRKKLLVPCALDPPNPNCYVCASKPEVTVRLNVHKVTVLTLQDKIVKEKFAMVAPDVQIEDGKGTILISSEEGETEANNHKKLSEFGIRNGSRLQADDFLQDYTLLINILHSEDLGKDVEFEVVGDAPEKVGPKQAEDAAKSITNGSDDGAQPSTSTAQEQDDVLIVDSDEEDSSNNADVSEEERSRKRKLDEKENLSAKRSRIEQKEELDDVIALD

Structure (SMILES): NS(=O)(=O)OC[C@H]1C[C@@H](Nc2ncncc2C(=O)c2ccn(Cc3ccccc3)n2)[C@H](O)[C@@H]1O
- IC50 (SUMO-activating enzyme [1]): 0.05 µM
- IC50 (NEDD8 activating enzyme [2]): 0.029 µM
- IC50 [3]: 1.1 µM
- IC50 (SUMO-activating enzyme [4]): 0.006 µM
- IC50 (SUMO-activating enzyme [5]): 0.001 µM
- IC50 [6]: 0.058 µM
- IC50 (SUMO-activating enzyme [7]): 0.026 µM
- IC50 (SUMO-activating enzyme [8]): 0.006 µM
- IC50 (NEDD8 activating enzyme [9]): 0.3 µM
- IC50 (NEDD8 activating enzyme [10]): 1.4 µM
- IC50 [11]: 0.41 µM
